Screens deposited in PubChem by Broad Institute.
Only some compounds are listed: those with a hit (about 2.9% of all), similar ones and a draw of the others.
DENV2 CPE rescue: inhibitors of DENV2 cytopathic effect; DENV2-infected cells, cytopathic effect rescue, plate reader; CPE inhibition, % at 9.99 µM; 350,000 tested, 1.7% active; in the data active means CPE inhibition above about 20%, passing the limit was not always enough; tested in BHK-21 cells;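 further: 0% = median of neutral control wells and 100% = median of positive control wells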
PGC1a acetyl inh: PGC1a acetylation modulation, inhibitor mode | U2OS PGC1a acetylation, AlphaScreen anti-acetyl-lysine; with virally co-expressed GCN5 acetyltransferase | inhibition, % at 15.6 µM | AID 651687 | 350,000 tested, 0.17% active;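 active means every replicate shows inhibition of at least 40%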;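 further: 0% = neutral control wells and 100% = positive control wells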
Statin myotox sup: protects C2C12 myotubes from simvastatin toxicity; ATP luminescence, 48 h; scaled: DMSO 0, geranylgeraniol control 100; rescue of ATP level, % at 7.49 µM; 330,000 tested, 0.78% active;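 active means mean ATP rescue above about 67%, or every replicate alone reaching that limit, limit read from the data, passing the limit was not always enough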;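 further: myotubes were challenged with 10 µM simvastatin during compound exposure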
S100A4 MyoIIA: inhibitors of human S100A4 binding to myosin IIA peptide; 360,000 tested, 0.14% active; S100A4/TAMRA-MyoIIA peptide fluorescence polarization; inhibition, % at 10.7 µM; P26447;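 active means mean inhibition of at least 70% across replicates, with every replicate also reaching that level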
Target sequence (P26447 whole entry, looked up): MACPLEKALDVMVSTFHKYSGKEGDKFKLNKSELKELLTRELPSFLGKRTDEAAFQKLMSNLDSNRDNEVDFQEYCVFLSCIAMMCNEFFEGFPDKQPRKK
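Test system: S100A4 monomer protein. Medium: HEPES buffer with Ca2+, pH 7.2. Reagent: fluorescent myosin IIA peptide, 5 nM. Compound dosing: single-point compound testing. Timing: 5 min between mix addition and reading. Benchmarks: DMSO neutral and TFP positive wells.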
SIRT5 block: blocks human SIRT5 desuccinylation of peptide; Q9NXA8; inhibition, % at 15 µM; AID 652115; 330,000 tested, 1.1% active; Purified SirT5, succinyl-peptide AMC, trypsin-coupled fluorescence; in the data active means inhibition above about 15%
Target sequence (Q9NXA8 whole entry, looked up): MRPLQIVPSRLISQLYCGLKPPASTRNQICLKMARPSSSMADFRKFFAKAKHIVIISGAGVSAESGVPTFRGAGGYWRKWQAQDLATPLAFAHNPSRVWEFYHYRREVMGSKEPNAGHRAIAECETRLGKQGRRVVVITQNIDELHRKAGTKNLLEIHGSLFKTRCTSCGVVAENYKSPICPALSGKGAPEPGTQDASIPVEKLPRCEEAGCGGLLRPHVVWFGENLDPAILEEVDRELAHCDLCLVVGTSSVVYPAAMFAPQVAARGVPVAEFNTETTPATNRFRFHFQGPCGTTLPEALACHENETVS
* = called active by the depositor; nt = no result shown.

SMILES	DENV2 CPE rescue	PGC1a acetyl inh	Statin myotox sup	S100A4 MyoIIA	SIRT5 block
Cc1noc(C)c1S(=O)(=O)N(C)C[C@H]1OCCCC[C@H](C)Oc2ccc(NC(=O)CCCN(C)C)cc2C(=O)N([C@@H](C)CO)C[C@@H]1C	-6	6	nt	-2	-9
O=C(CC(F)(F)F)N1C[C@@H]2[C@H](c3ccccc31)[C@@H](CO)N2CC1CCOCC1	8	2	-19	90*	6
O=C(CSc1nc2ccsc2c(=O)n1CC1CCC(C(=O)O)CC1)c1ccc(F)cc1 (centres undefined)	10	nt	12	-2	0
COc1ccc(N2CCN(C(=O)CN(C)S(=O)(=O)c3cc(C)ccc3OC)CC2)cc1	nt	1	-2	-3	19*
Cc1noc(C)c1S(=O)(=O)Nc1ccc2c(c1)C(=O)N([C@@H](C)CO)C[C@@H](C)[C@H](CN(C)Cc1ccc(C(F)(F)F)cc1)OCCCC[C@@H](C)O2	1	1	nt	1	17*
C[C@H](CO)N1C[C@H](C)[C@H](CN(C)C(=O)C2CC2)Oc2cc(-c3ccncc3)ccc2S1(=O)=O	-4	2	-4	-7	-8
O=C1C=C(O)c2cccc(O)c2C1=O	44*	5	28	1	nt
Cc1cnc(CNC(=O)C2CCC(=O)N(Cc3ccc(Cl)cc3)C2)[nH]1 (centres undefined)	72*	-14	6	2	-5
C[C@H](CO)N1C[C@H](C)[C@H](CN(C)S(=O)(=O)c2cn(C)cn2)Oc2ccc(NC(=O)C3CC3)cc2CC1=O	7	-5	-39	8	-1
O=S(=O)(c1ccccc1F)N1CC[C@@H]2[C@H](CO)Nc3ccc(-c4ccccc4)cc3[C@@H]21	24*	-10	-18	16	8
COCC(=O)N(C[C@H]1N[C@H](CO)[C@H]1c1ccc(C2=CCCC2)cc1)C(C)C	5	-4	-26	nt	nt
C[C@H](CO)N1C[C@H](C)[C@@H](CN(C)C(=O)C2CC2)Oc2cc(-c3cccnc3)ccc2S1(=O)=O	nt	8	-51	nt	nt
COc1ccc(CN(C)C[C@H]2Oc3ccc(NS(=O)(=O)c4c(C)noc4C)cc3C(=O)N([C@H](C)CO)C[C@H]2C)cc1	29*	-4	nt	24	11
COCC(=O)N1[C@@H](C#N)[C@H](c2ccccc2-c2ccccc2F)[C@@H]1CO	1	7	nt	15	-1
C[C@@H](NC(=O)C[C@@H]1C[C@H]2c3cc(NS(=O)(=O)c4ccc(F)cc4)ccc3O[C@H]2[C@@H](CO)O1)c1ccccc1	1	1	4	1	-4
O=C(Nc1cccc(Cl)c1)N[C@H]1CC[C@H](CCNC(=O)C2CCCC2)O[C@H]1CO	-14	0	-4	132*	6
C=CCN=C1NC(c2ccccc2C(F)(F)F)C(C(=O)OC)=C(C)N1Cc1ccccc1C(F)(F)F (centres undefined)	-5	nt	nt	1	nt
CCCn1c(CN2CCN(C(=O)OCC)CC2)nc2cc(NC(C)=O)ccc21	8	0	-5	5	17*
CN(C)C(=O)c1cccc(-c2ccc([C@H]3[C@H]4CN(C(=O)C5CCCC5)CC(=O)N4[C@H]3CO)cc2)c1	14	1	nt	-10	6
C[C@@H]1CN([C@H](C)CO)C(=O)Cc2cc(NS(=O)(=O)c3cn(C)cn3)ccc2O[C@@H]1CN(C)C	8	6	-5	2	-1
OC[C@@H]1[C@@H](c2ccccc2)C2(CN(CC3CC3)C2)N1Cc1ccc(F)cc1	23*	-13	nt	-11	-2
CCC(=O)N[C@H]1C=C[C@H](CC(=O)NCc2ccccc2F)O[C@@H]1CO	-5	-2	-4	1	3
C[C@@H]1CCCCO[C@@H](CN(C)C(=O)Nc2ccc3c(c2)OCO3)[C@@H](C)CN([C@H](C)CO)C(=O)c2cc(NS(=O)(=O)c3ccc(F)cc3)ccc2O1	-1	12	21	nt	nt
C[C@H]1CN([C@@H](C)CO)C(=O)Cc2cc(NC(=O)CCCCCC(=O)Nc3ccccc3N)ccc2O[C@H]1CN(C)S(=O)(=O)c1ccccc1	-1	-3	-3	-5	3
COCC(=O)Nc1ccc2c(c1)C(=O)N(C)[C@@H]1CC[C@@H](CC(=O)NCC(F)(F)F)O[C@@H]1CO2	81*	8	-11	-1	-4
SMILES	DENV2 CPE rescue	PGC1a acetyl inh	Statin myotox sup	S100A4 MyoIIA	SIRT5 block
CCOC(=O)C1=C(C)NC(=O)NC1C1CC=CCC1 (centres undefined)	nt	-6	17	nt	nt
CC(C)(C)OC(=O)NCCCCCNC(=O)c1[nH]cnc1C(=O)N[C@@H](Cc1ccccc1)C(=O)OCc1ccccc1	11	-10	132*	-1	nt
O=C(C[C@@H]1C=C[C@H](NC(=O)Cc2cccnc2)[C@@H](CO)O1)Nc1ccc(-c2ccccc2)cc1	15	-3	nt	7	0
O=C(N[C@H]1CC[C@H](CCNS(=O)(=O)Cc2ccccc2)O[C@H]1CO)c1ccc2c(c1)OCO2	-2	3	3	2	2
COc1ccc(S(=O)(=O)N(C)C[C@H]2OCCCC[C@H](C)Oc3ccc(NC(=O)C4CCCCC4)cc3C(=O)N([C@@H](C)CO)C[C@@H]2C)cc1	6	-13	nt	-8	-1
Cc1noc(C)c1S(=O)(=O)Nc1ccc2c(c1)C(=O)N([C@H](C)CO)C[C@H](C)[C@H](CN(C)Cc1ccc(C(=O)Nc3ccccc3N)cc1)O2	24*	-10	nt	11	2
Cc1ccc(S(=O)(=O)N(C)C[C@@H]2Oc3c(NC(=O)Nc4ccc5c(c4)OCO5)cccc3C(=O)N([C@H](C)CO)C[C@@H]2C)cc1	12	3	-30	4	15*
Cc1ccc(C(=O)NC(=S)c2c(C)cc3ccccn23)cc1	85*	-5	39	2	nt
C=CC(=O)N1C/C(=C/c2ccc(F)cc2)C(=O)/C(=C\c2ccc(F)cc2)C1	20	83*	17	-3	2
Cc1ccc(CN(C(=O)c2ccco2)C(C(=O)NC2CCCC2)c2ccc(N3CCOCC3)cc2)cc1 (centres undefined)	nt	-2	119*	nt	nt
Cc1noc(C)c1S(=O)(=O)Nc1ccc2c(c1)C(=O)N([C@@H](C)CO)C[C@H](C)[C@H](CN(C)Cc1ccc(C(F)(F)F)cc1)OCCCC[C@H](C)O2	-3	30	nt	-4	9
C[C@H](CO)N1C[C@H](C)[C@@H](CN(C)C(=O)Cc2ccccn2)Oc2ncc(C#C[C@@H](C)O)cc2C1=O	18	-2	-5	21	8
CCCC#Cc1ccc([C@H]2[C@H]3CN(CC4CC4)CCCCN3[C@H]2CO)cc1	-9	-10	nt	0	-6
COc1ccc(S(=O)(=O)Nc2ccc3c(c2)C(=O)N([C@@H](C)CO)C[C@@H](C)[C@@H](CN(C)C(=O)Nc2ccc(F)cc2)OCCCC[C@H](C)O3)cc1	1	4	26	12	10
Cc1noc(C)c1S(=O)(=O)Nc1ccc2c(c1)C(=O)N([C@H](C)CO)C[C@@H](C)[C@@H](CN(C)Cc1ccc(C(F)(F)F)cc1)OCCCC[C@H](C)O2	-4	11	nt	4	15
Clc1ccc(C(c2nnnn2C2CCCC2)N2CCN(Cc3ccncc3)CC2)cc1 (centres undefined)	nt	-11	3	nt	nt
